Source: ChEMBL document CHEMBL1156416, “Influence of high mutation rates on the mechanisms and dynamics of in vitro and in vivo resistance development to single or combined antipseudomonal agents” (Antimicrob Agents Chemother, 2007)
Converted amounts (≈) assume the structure as drawn. The source made the active and inactive calls. No cut-off for these calls is given here.

Assays:
[1] = test system: Pseudomonas aeruginosa; experiment: Antibacterial activity against Pseudomonas aeruginosa PAOdeltamutS by Etest; assay type: functional
Procedure, shortened: (§1)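 Etest strips were applied on Mueller-Hinton agar following the manufacturer's recommendations. For PAOΔmutS, the MIC read was that of the main population, ignoring resistant colonies growing within the inhibition ellipse.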

[2] = test system: Pseudomonas aeruginosa; experiment: Antibacterial activity against Pseudomonas aeruginosa PAO1 by Etest; assay type: functional; procedure, shortened: as §1
[3] = test system: Mus musculus; experiment: fAUC (0 to 24 hrs) in Pseudomonas aeruginosa PAO1 infected C57BL/6J mouse at 70 mg/kg, ip administered every 3 hrs; assay type: ADME, organism-based; design: dose 70 mg/kg, route intraperitoneal; conditions: in vivo
[4] = test system: Pseudomonas aeruginosa; experiment: Antibacterial activity against Pseudomonas aeruginosa PAOdeltamutS infected in C57BL/6J mouse assessed as lung bacterial count at 70 mg/kg, ip administered every 3 hrs; assay type: functional, organism-based; design: dose 70 mg/kg
Procedure, shortened: (§2)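 Female C57BL/6J mice (20–25 g) were anesthetized with ketamine/xylazine ip. They were inoculated transtracheally with about 2 × 10⁴ cells embedded in agarose beads. Ceftazidime 70 mg/kg every 3 h (or sterile water placebo) started 24 h after inoculation and ran for 3 days, 30 mice per group in two experiments. Lungs were taken 24 h after treatment ended, homogenized in saline, diluted 1/10 serially and plated on MHA; median counts were reported.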

[5] = fCmax/MIC ratio in Pseudomonas aeruginosa PAO1 infected C57BL/6J mouse at 70 mg/kg, ip administered every 3 hrs; assay type: functional; conditions: route intraperitoneal
[6] = Half life of free unbound fraction in Pseudomonas aeruginosa PAO1 infected C57BL/6J mouse at 70 mg/kg, ip administered every 3 hrs; assay type: ADME, organism-based; design: dose 70 mg/kg, route intraperitoneal; conditions: in vivo, read-out: t1/2 unbound fraction (converted)
[7] = test system: Pseudomonas aeruginosa; experiment: f%T>MIC in Pseudomonas aeruginosa PAO1 infected C57BL/6J mouse at 70 mg/kg, ip administered every 3 hrs; assay type: functional; conditions: route intraperitoneal
[8] = test system: Pseudomonas aeruginosa; experiment: Antibacterial activity against Pseudomonas aeruginosa PAO1 infected in C57BL/6J mouse assessed as mortality at 70 mg/kg, ip administered every 3 hrs; assay type: functional; conditions: route intraperitoneal
Procedure, shortened: (§3)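 Female C57BL/6J mice (20–25 g) were infected transtracheally under ketamine/xylazine with about 2 × 10⁴ agarose-bead-embedded cells. Beginning 24 h later, they received ceftazidime 70 mg/kg every 3 h or a sterile water placebo for 3 days. There were 30 mice per group from two independent experiments of 15. Mortality was recorded as the percentage of animals per group.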

[9] = test system: Pseudomonas aeruginosa; experiment: Antibacterial activity against Pseudomonas aeruginosa PAOdeltamutS infected in C57BL/6J mouse assessed as mortality at 70 mg/kg, ip administered every 3 hrs; assay type: functional; conditions: route intraperitoneal; procedure, shortened: as §3
[10] = test system: Pseudomonas aeruginosa; experiment: Antibacterial activity against Pseudomonas aeruginosa PAO1 infected in C57BL/6J mouse assessed as lung bacterial count at 70 mg/kg, ip administered every 3 hrs; assay type: functional, organism-based; design: dose 70 mg/kg; procedure, shortened: as §2
[11] = fCmax/MIC ratio in Pseudomonas aeruginosa PAOdeltamutS infected C57BL/6J mouse at 70 mg/kg, ip administered every 3 hrs; assay type: functional; conditions: route intraperitoneal
[12] = test system: Mus musculus; experiment: fCmax in Pseudomonas aeruginosa PAO1 infected C57BL/6J mouse at 70 mg/kg, ip administered every 3 hrs; assay type: ADME, organism-based; design: dose 70 mg/kg, route intraperitoneal; conditions: in vivo
[13] = fAUC (0 to 24 hrs)/MIC ratio in Pseudomonas aeruginosa PAOdeltamutS infected C57BL/6J mouse at 70 mg/kg, ip administered every 3 hrs; assay type: functional; conditions: route intraperitoneal
[14] = fAUC (0 to 24 hrs)/MIC ratio in Pseudomonas aeruginosa PAO1 infected C57BL/6J mouse at 70 mg/kg, ip administered every 3 hrs; assay type: functional; conditions: route intraperitoneal
[15] = test system: Pseudomonas aeruginosa; experiment: Antibacterial activity against Pseudomonas aeruginosa PAOdeltamutS infected in C57BL/6J mouse assessed as mortality at 20 mg/kg, ip administered every 6 hrs; assay type: functional; conditions: route intraperitoneal
[16] = test system: Pseudomonas aeruginosa; experiment: Antibacterial activity against Pseudomonas aeruginosa PAO1 infected in C57BL/6J mouse assessed as mortality at 20 mg/kg, ip administered every 6 hrs; assay type: functional; conditions: route intraperitoneal
[17] = fCmax/MIC ratio in Pseudomonas aeruginosa PAO1 infected C57BL/6J mouse at 10 mg/kg, ip administered every 6 hrs; assay type: functional; conditions: route intraperitoneal
[18] = test system: Mus musculus; experiment: fAUC (0 to 24 hrs) in Pseudomonas aeruginosa PAO1 infected C57BL/6J mouse at 10 mg/kg, ip administered every 6 hrs; assay type: ADME, organism-based; design: dose 10 mg/kg, route intraperitoneal; conditions: in vivo
[19] = test system: Pseudomonas aeruginosa; experiment: Antibacterial activity against Pseudomonas aeruginosa PAOdeltamutS infected in C57BL/6J mouse assessed as mortality at 10 mg/kg, ip administered every 6 hrs; assay type: functional; conditions: route intraperitoneal
[20] = test system: Mus musculus; experiment: fCmax in Pseudomonas aeruginosa PAO1 infected C57BL/6J mouse at 10 mg/kg, ip administered every 6 hrs; assay type: ADME, organism-based; design: dose 10 mg/kg, route intraperitoneal; conditions: in vivo
[21] = Half life of free unbound fraction in Pseudomonas aeruginosa PAO1 infected C57BL/6J mouse at 10 mg/kg, ip administered every 6 hrs; assay type: ADME, organism-based; design: dose 10 mg/kg, route intraperitoneal; conditions: in vivo, read-out: t1/2 unbound fraction (converted)
[22] = test system: Pseudomonas aeruginosa; experiment: Antibacterial activity against Pseudomonas aeruginosa PAO1 infected in C57BL/6J mouse assessed as mortality at 10 mg/kg, ip administered every 6 hrs; assay type: functional; conditions: route intraperitoneal
[23] = fCmax/MIC ratio in Pseudomonas aeruginosa PAOdeltamutS infected C57BL/6J mouse at 10 mg/kg, ip administered every 6 hrs; assay type: functional; conditions: route intraperitoneal
[24] = test system: Pseudomonas aeruginosa; experiment: Antibacterial activity against Pseudomonas aeruginosa PAOdeltamutS infected in C57BL/6J mouse assessed as lung bacterial count at 10 mg/kg, ip administered every 6 hrs; assay type: functional, organism-based; design: dose 10 mg/kg
[25] = fAUC (0 to 24 hrs)/MIC ratio in Pseudomonas aeruginosa PAOdeltamutS infected C57BL/6J mouse at 10 mg/kg, ip administered every 6 hrs; assay type: functional; conditions: route intraperitoneal
[26] = test system: Pseudomonas aeruginosa; experiment: Antibacterial activity against Pseudomonas aeruginosa PAO1 infected in C57BL/6J mouse assessed as lung bacterial count at 10 mg/kg, ip administered every 6 hrs; assay type: functional, organism-based; design: dose 10 mg/kg
[27] = fAUC (0 to 24 hrs)/MIC ratio in Pseudomonas aeruginosa PAO1 infected C57BL/6J mouse at 10 mg/kg, ip administered every 6 hrs; assay type: functional; conditions: route intraperitoneal

## CO/N=C(\C(=O)N[C@@H]1C(=O)N2C(C(=O)[O-])=C(C[N+]3(C)CCCC3)CS[C@H]12)c1csc(N)n1
[1]
  MIC: 1 mg/L (≈ 2.08 µM)
[2]
  MIC: 1 mg/L (≈ 2.08 µM)

## C[C@H]1[C@H](NC(=O)/C(=N\OC(C)(C)C(=O)O)c2csc(N)n2)C(=O)N1S(=O)(=O)O [AZTREONAM]
[1]
  MIC: 1.5 mg/L (≈ 3.44 µM)
[2]
  MIC: 1.5 mg/L (≈ 3.44 µM)

## CC(C)(O/N=C(\C(=O)N[C@@H]1C(=O)N2C(C(=O)[O-])=C(C[n+]3ccccc3)CS[C@H]12)c1csc(N)n1)C(=O)O [CEFTAZIDIME]
[3]
  fAUC: 593.6 µg·h/mL
[1]
  MIC: 1 mg/L (≈ 1.83 µM)
[4]
  Activity: Active
[5]
  fc max: 183
[2]
  MIC: 1 mg/L (≈ 1.83 µM)
[6]
  half-life: 24 min
[7]
  f %t > MIC: 54%
[8]
  mortality at 70 mg/kg: 56.7%
[9]
  mortality at 70 mg/kg: 43.3%
[10]
  Activity: Active
[11]
  fc max: 183
[12]
  fc max: 183.1 mg/L
[13]
  fAUC/MIC: 594
[14]
  fAUC/MIC: 594

## O=C(N[C@H](CO)[C@H](O)c1ccc([N+](=O)[O-])cc1)C(Cl)Cl [CHLORAMPHENICOL]
[1]
  MIC: 32 mg/L (≈ 99 µM)
[2]
  MIC: 32 mg/L (≈ 99 µM)

## O=C(O)c1cn(C2CC2)c2cc(N3CCNCC3)c(F)cc2c1=O [CIPROFLOXACIN]
[15]
  mortality at 20 mg/kg: 26.7%
[1]
  MIC: 0.12 mg/L (≈ 0.362 µM)
[16]
  mortality at 20 mg/kg: 26.7%

## C[C@@H](O)[C@H]1C(=O)N2C(C(=O)O)=C(SCCNC=N)C[C@H]12 [IMIPENEM ANHYDROUS]
[1]
  MIC: 1.5 mg/L (≈ 5.01 µM)
[2]
  MIC: 1.5 mg/L (≈ 5.01 µM)

## C[C@@H](O)[C@H]1C(=O)N2C(C(=O)O)=C(S[C@@H]3CN[C@H](C(=O)N(C)C)C3)[C@H](C)[C@H]12 [MEROPENEM]
[1]
  MIC: 0.75 mg/L (≈ 1.96 µM)
[2]
  MIC: 0.5 mg/L (≈ 1.3 µM)

## CN(C)[C@@H]1C(O)=C(C(N)=O)C(=O)[C@@]2(O)C(O)=C3C(=O)c4c(O)cccc4[C@@](C)(O)[C@H]3C[C@@H]12 [TETRACYCLINE]
[1]
  MIC: 24 mg/L (≈ 54 µM)
[2]
  MIC: 24 mg/L (≈ 54 µM)

## NC[C@H]1O[C@H](O[C@H]2[C@H](O)[C@@H](O[C@H]3O[C@H](CO)[C@@H](O)[C@H](N)[C@H]3O)[C@H](N)C[C@@H]2N)[C@H](N)C[C@@H]1O [TOBRAMYCIN]
[1]
  MIC: 1 mg/L (≈ 2.14 µM)
[17]
  fc max/MIC: 19
[18]
  fAUC: 42.96 µg·h/mL
[19]
  mortality at 10 mg/kg: 60%
[2]
  MIC: 1 mg/L (≈ 2.14 µM)
[20]
  fc max: 19.07 mg/L
[21]
  half-life: 33 min
[22]
  mortality at 10 mg/kg: 66.7%
[23]
  fc max/MIC: 19
[24]
  f %t > MIC: Active
[25]
  fAUC/MIC: 43
[26]
  f %t > MIC: Active
[27]
  fAUC/MIC: 43
